Measurements from ChEMBL document CHEMBL4393661, “PRODRUGS FOR NITROREDUCTASE BASED CANCER THERAPY- 2: Novel amide/Ntr combinations targeting PC3 cancer cells” (Eur J Med Chem, 2019).

Experiments:
[1] = substrate: CCN(C(C)=O)c1cc([N+](=O)[O-])cc([N+](=O)[O-])c1; assay: (§1) Substrate activity at Staphylococcus saprophyticus nitroreductase assessed as Km using NADPH as cofactor in presence of Tris-Cl buffer at pH 7.5 by spectrophotometric method; assay type: ADME
Outline: (§2)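 Michaelis–Menten parameters for recombinant Ssap-NtrB were measured spectrophotometrically at 25 °C in 25 mM Tris-Cl buffer pH 7.5 containing 5% DMSO as cosolvent.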

[2] = substrate: NC(=O)c1cc(N2CC2)c([N+](=O)[O-])cc1[N+](=O)[O-]; assay: as §1; assay type: ADME; outline: as §2
[3] = substrate: CS(=O)(=O)OCCN(CCBr)c1c(C(=O)NCCO)cc([N+](=O)[O-])cc1[N+](=O)[O-]; assay: (§3) Substrate activity at Escherichia coli nitroreductase nfsB assessed as Kcat using NADH as cofactor at […] in Tris-Cl buffer at pH 7.5 by spectrophotometric method
[4] = substrate: NC(=O)c1cc(N(CCCl)CCCl)c([N+](=O)[O-])cc1[N+](=O)[O-]; assay: as §3
[5] = substrate: NC(=O)c1cc(N2CC2)c([N+](=O)[O-])cc1[N+](=O)[O-]; assay: as §3
[6] = substrate: CS(=O)(=O)OCCN(CCBr)c1c(C(=O)NCCO)cc([N+](=O)[O-])cc1[N+](=O)[O-]; assay: (§4) Substrate activity at Escherichia coli nitroreductase nfsB assessed as Km using NADH as cofactor in Tris-Cl buffer at pH 7.5 by spectrophotometric method; assay type: ADME
[7] = substrate: NC(=O)c1cc(N2CC2)c([N+](=O)[O-])cc1[N+](=O)[O-]; assay: as §4; assay type: ADME

B1: Putative nitroreductase (Staphylococcus saprophyticus subsp. saprophyticus ATCC 15305 = NCTC 7292) (protein)
chain: MINNNFEEILMNRKSVKVFDEQVKIPKAEMDEMIKKATTAPSSVNMQPWRFLVVESDEGKDTLRPLIRFNTRQNDSSAAMVVIFGDMKSQTNAEEIYGNAVKHDLMPEEVKQEMLKKVIPLYDNAPKEQMNDIVKIDSSLAAMQFMLVAKAHGYDTNPIGGFESDQIADAFGIDSERYVPVLIVAIGKAKNPAHGSYRLPTETVTKYV
In the case of B1, the Km [1] is reported as 96.9 µM, the Km [2] is reported as 1070 µM and the kcat [2] is reported as 2.26 s⁻¹. The kcat/Km [2] was 2120 M⁻¹ s⁻¹.

B2: Oxygen-insensitive NAD(P)H nitroreductase (Escherichia coli K-12), P38489 (protein)
chain: MDIISVALKRHSTKAFDASKKLTPEQAEQIKTLLQYSPSSTNSQPWHFIVASTEEGKARVAKSAAGNYVFNERKMLDASHVVVFCAKTAMDDVWLKLVVDQEDADGRFATPEAKAANDKGRKFFADMHRKDLHDDAEWMAKQVYLNVGNFLLGVAALGLDAVPIEGFDAAILDAEFGLKEKGYTSLVVVPVGHHSVEDFNATLPKSRLPQNITLTEV
B2 was tested, and the kcat [3] was 60 s⁻¹, the kcat [4] was 26.4 s⁻¹ and the kcat [5] was 62 s⁻¹.

B3: Oxygen-insensitive NAD(P)H nitroreductase (Escherichia coli K-12) (protein)
chain: B2 chain
In the case of B3, the Km [6] is reported as 4500 µM, the kcat/Km [6] is reported as 13000 M⁻¹ s⁻¹ and the Km [7] is reported as 11000 µM. It also gave a kcat/Km [7] of 5600 M⁻¹ s⁻¹.
